Results taken from ChEMBL document CHEMBL1140939, “A series of 2,4-disubstituted quinolines as a new class of allosteric enhancers of the adenosine A3 receptor” (J Med Chem, 2009).

Assays:
[1] = biological target: T1, Adenosine receptor A1 (Homo sapiens) (UniProt P30542); experiment: Displacement of [125I]AB-MECA from human adenosine A1 receptor expressed in CHO cells at 10 uM; type: cell-based
T1 sequence (whole entry): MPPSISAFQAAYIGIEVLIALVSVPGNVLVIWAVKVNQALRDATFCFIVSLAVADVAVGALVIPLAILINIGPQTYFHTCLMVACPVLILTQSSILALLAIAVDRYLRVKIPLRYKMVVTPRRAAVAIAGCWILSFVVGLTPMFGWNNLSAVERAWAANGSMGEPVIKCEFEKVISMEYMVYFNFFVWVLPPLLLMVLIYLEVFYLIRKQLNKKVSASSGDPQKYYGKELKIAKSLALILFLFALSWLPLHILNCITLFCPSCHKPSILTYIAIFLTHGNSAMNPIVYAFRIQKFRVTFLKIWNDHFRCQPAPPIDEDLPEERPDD
Summary of the method: (§1)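 Equilibrium binding on CHO membranes with human A1 (20 µg protein, 60 min) or A3 (10 µg, 120 min) at 25 °C. Buffer 50 mM Tris-HCl pH 8.0, 10 mM MgCl2, 1 mM EDTA, 0.01% CHAPS. Test ligand 10 µM with ~0.1 nM 125I-AB-MECA. Nonspecific binding with 10 µM DPCPX (A1) or 100 µM R-PIA (A3). Filtration, then γ-counting.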

[2] = biological target: T2, Adenosine receptor A3 (Homo sapiens) (UniProt P0DMS8); experiment: Displacement of [125I]AB-MECA from human adenosine A3 receptor expressed in CHO cells at 10 uM; type: cell-based; summary of the method: as §1
T2 sequence (whole entry): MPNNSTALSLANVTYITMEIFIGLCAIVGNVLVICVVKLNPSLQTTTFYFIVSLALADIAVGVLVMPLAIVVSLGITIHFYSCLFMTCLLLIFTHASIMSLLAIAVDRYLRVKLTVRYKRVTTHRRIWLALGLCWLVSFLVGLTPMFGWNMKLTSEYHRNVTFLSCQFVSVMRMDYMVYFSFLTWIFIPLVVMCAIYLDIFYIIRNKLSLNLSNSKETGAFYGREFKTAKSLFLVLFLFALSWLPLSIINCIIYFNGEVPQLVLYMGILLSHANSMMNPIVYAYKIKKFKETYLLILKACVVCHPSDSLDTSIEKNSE

[3] = biological target: Adenosine receptor A2a (Homo sapiens) (UniProt P29274); experiment: Displacement of [3H]ZM241385 from human adenosine A2A receptor expressed in HEK293 cells at 10 uM; type: cell-based
Summary of the method: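 HEK293 membranes with human A2A (30 µg protein) incubated 120 min at 25 °C in 50 mM Tris-HCl pH 7.4 with ~1.7 nM [3H]ZM241385 and 10 µM test ligand. Nonspecific binding defined by 100 µM CGS 21680. Filtration, then liquid scintillation counting.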

[4] = biological target: T3, Adenosine receptor A2b (Homo sapiens) (UniProt P29275); experiment: Displacement of [3H]MRS1754 from human adenosine A2B receptor expressed in CHO cells at 10 uM; type: cell-based
T3 sequence (whole entry): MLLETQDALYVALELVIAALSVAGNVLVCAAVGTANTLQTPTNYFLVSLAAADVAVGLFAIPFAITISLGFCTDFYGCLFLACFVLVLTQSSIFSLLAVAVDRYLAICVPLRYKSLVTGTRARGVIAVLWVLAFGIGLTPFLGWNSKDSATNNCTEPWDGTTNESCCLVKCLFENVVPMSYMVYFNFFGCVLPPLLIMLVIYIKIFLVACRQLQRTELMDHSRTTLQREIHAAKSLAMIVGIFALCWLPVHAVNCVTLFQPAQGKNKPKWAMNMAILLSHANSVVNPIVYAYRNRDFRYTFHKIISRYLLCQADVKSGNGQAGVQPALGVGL
Summary of the method: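 CHO membranes expressing human A2B (20 µg protein) with ~1.2 nM [3H]MRS1754 and 10 µM test ligand, 60 min at 25 °C, in 50 mM Tris-HCl pH 7.4 with 0.1% CHAPS. Nonspecific binding with 1 mM NECA. Filtration, then scintillation counting.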

[5] = biological target: T1, Adenosine receptor A1 (Homo sapiens); experiment: Binding affinity to human adenosine A1 receptor expressed in CHO cells assessed as enhancement of DPCPX-induced displacement of [125I]AB-MECA from receptor at 10 uM after 90 mins relative to control; type: cell-based
Summary of the method: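 CHO membranes expressing human A1 (20 µg) or A3 (10 µg) preincubated with ~0.1 nM 125I-AB-MECA at 25 °C, 60 min (A1) or 120 min (A3), in 50 mM Tris-HCl pH 8.0, 10 mM MgCl2, 1 mM EDTA, 0.01% CHAPS. Dissociation started with 10 µM DPCPX (A1) or 10 µM Cl-IB-MECA (A3), with or without modulator. Bound ligand read at 90 min (A1) or 120 min (A3); control = 100%. Two assays in duplicate.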

[6] = biological target: T2, Adenosine receptor A3 (Homo sapiens); experiment: Binding affinity to human adenosine A3 receptor expressed in CHO cells assessed as enhancement of C1IB-MECA-induced displacement of [125I]AB-MECA from receptor at 10 uM after 120 mins relative to control
[7] = biological target: T2, Adenosine receptor A3 (Homo sapiens); experiment: Intrinsic activity at human adenosine A3 receptor expressed in CHO cells assessed as increase in C1IB-MECA-stimulated inhibition of forskolin-induced cAMP release at 10 uM by TR-FRET assay; type: functional, cell-based
Summary of the method: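 Forskolin-stimulated cAMP in CHOhA3 cells (~5000/well). Cl-IB-MECA concentration range given with or without 10 µM modulator in stimulation buffer (PBS, 5 mM Hepes pH 7.4, 0.1% BSA, 50 µM rolipram, 50 µM cilostamide), 15 min at room temperature. Forskolin 1 µM added, 30 min at room temperature. TR-FRET cAMP read-out. 100% = cAMP with 10 µM Cl-IB-MECA, 0% = forskolin alone. Three assays in duplicate.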

Chain of Adenosine receptor A2a (Homo sapiens) (P29274 whole entry): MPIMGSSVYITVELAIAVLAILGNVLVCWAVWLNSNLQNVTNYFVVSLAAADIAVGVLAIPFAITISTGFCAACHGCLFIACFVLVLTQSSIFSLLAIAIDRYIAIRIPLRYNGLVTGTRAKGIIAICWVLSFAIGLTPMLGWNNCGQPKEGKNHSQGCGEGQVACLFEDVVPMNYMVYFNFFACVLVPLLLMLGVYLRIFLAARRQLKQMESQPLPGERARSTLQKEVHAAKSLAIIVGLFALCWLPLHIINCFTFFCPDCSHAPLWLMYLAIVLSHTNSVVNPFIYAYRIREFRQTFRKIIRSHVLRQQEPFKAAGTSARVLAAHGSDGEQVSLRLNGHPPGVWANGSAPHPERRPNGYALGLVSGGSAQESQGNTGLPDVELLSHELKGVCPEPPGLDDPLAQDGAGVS

Row | Activity [1] | Activity [2] | Activity [3] | Activity [4] | Activity [5] | Activity [6] | Emax [7] | SMILES
1 | 24% | 9% | 19% | 35% | 94% | 134% |  | COc1ccc(Nc2cc(NC(=O)C3CCCC3)c3ccccc3n2)cc1
2 | 73% | 92% | 95% | 60% | 68% | 100% |  | O=C(Nc1cc(Nc2ccccc2)nc2ccccc12)c1ccco1
3 | 76% | 73% | 79% | 66% | 79% | 119% |  | O=C(Nc1cc(Nc2ccccc2)nc2ccccc12)C1CCC1
4 | 61% | 52% | 56% | 90% | 72% | 102% |  | O=C(Nc1cc(Nc2ccc3cn[nH]c3c2)nc2ccccc12)C1CCCC1
5 | 39% | 3% | 16% | 41% | 120% | 229% | 286% | Clc1ccc(Nc2nc3ccccc3c3nc(C4CCCCC4)[nH]c23)cc1Cl
6 | 80% | 42% | 72% | 14% | 107% | 114% |  | O=C(Nc1cc(NC2CCCC2)nc2ccccc12)C1CCCC1
7 | 17% | 26% | -74% | -50% | 125% | 169% |  | O=C(Nc1cc(Nc2ccc(Cl)c(Cl)c2)nc2ccccc12)C1CCCC1
8 | 64% | 46% | 75% | 76% | 77% | 100% |  | O=C(Nc1cc(Nc2ccccc2)nc2ccccc12)c1ccccc1
9 | 20% | 10% | 19% | 42% | 118% | 217% |  | O=C(Nc1cc(Nc2ccc3c(c2)CCC3)nc2ccccc12)C1CCCCC1
10 | 47% | 36% | 14% | 62% | 90% | 147% |  | O=C(Nc1cc(Nc2ccc3c(c2)CCC3)nc2ccccc12)C1CCCC1
11 | 12% | 12% | -19% | 17% | 94% | 249% | 223% | O=C(Nc1cc(Nc2ccc(Cl)c(Cl)c2)nc2ccccc12)C1CCCCC1
12 | 63% | -3% | -3% | 64% | 121% | 220% |  | Cc1ccc(Nc2cc(NC(=O)C3CCCCC3)c3ccccc3n2)cc1
13 | 23% | 11% | -20% | 37% | 102% | 112% |  | O=C(Nc1cc(Nc2ccc(Cl)c(Cl)c2)nc2ccccc12)c1ccccc1
14 | 52% | 27% | 35% | 63% | 115% | 165% |  | Cc1ccc(Nc2cc(NC(=O)C3CCCC3)c3ccccc3n2)cc1
15 | 49% | 33% | 34% | 61% | 104% | 145% |  | O=C(Nc1cc(Nc2ccccc2)nc2ccccc12)C1CCCC1
16 | 11% | 15% | 10% | 13% | 69% | 96% |  | O=C(Nc1cc(Nc2ccc(Cl)c(Cl)c2)nc2ccccc12)c1ccco1
17 | 34% | 34% | 49% | 28% | 77% | 107% |  | O=C(Nc1cc(NCc2ccccc2)nc2ccccc12)C1CCCC1
18 | 22% | 41% | 38% | 51% | 72% | 149% |  | O=C(Nc1cc(Nc2ccc(Cl)c(Cl)c2)nc2ccccc12)C1CCC1
19 | 17% | 21% | 5% | 26% | 70% | 210% |  | O=C(Nc1cc(Nc2ccccc2)nc2ccccc12)C1CCCCC1
